Measured values reported in ChEMBL document CHEMBL5131404, “Lipophilic quinolone derivatives: Synthesis and in vitro antibacterial evaluation” (2022).
Converted amounts (≈) assume the structure as drawn.

Legend:
Assay type in all cases: functional
Staphylococcus aureus [1] = experiment: Antibacterial activity against methicillin-resistant Staphylococcus aureus 197
In short: (§1)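 Strains grown on Mueller-Hinton agar. MIC by broth microdilution following CLSI guidelines, taken as the lowest concentration inhibiting bacterial growth. Determined at least three times in independent experiments.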

Acinetobacter baumannii [2] = experiment: Antibacterial activity against Acinetobacter baumannii ATCC 19606
In short: (§2)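 Broth microdilution MIC following CLSI guidelines. Strains were grown on Mueller-Hinton agar beforehand. The MIC is the lowest compound concentration that inhibits bacterial growth, determined at least three times in independent experiments.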

Acinetobacter baumannii [3] = experiment: Antibacterial activity against Acinetobacter baumannii 139; in short: as §2
Acinetobacter baumannii [4] = experiment: Antibacterial activity against Acinetobacter baumannii 140; in short: as §2
Escherichia coli [5] = experiment: Antibacterial activity against Escherichia coli ATCC 35218; in short: as §2
Escherichia coli [6] = experiment: Antibacterial activity against Escherichia coli 202; in short: as §2
Escherichia coli [7] = experiment: Antibacterial activity against Escherichia coli 203; in short: as §2
Neisseria gonorrhoeae [8] = experiment: Antibacterial activity against Neisseria gonorrhoeae ATCC 19424
In short: (§3)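 Agar dilution MIC. Strains were cultured on GC agar with 2% v/v Vitox and 1% haemoglobin. Suspensions of 10^5 CFU/mL were spotted in duplicate onto the same supplemented GC agar containing various compound concentrations, then incubated 24-48 h at 37°C in 5% CO2. The MIC is the lowest concentration inhibiting growth, from at least three independent experiments.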

Pseudomonas aeruginosa [9] = experiment: Antibacterial activity against Pseudomonas aeruginosa ATCC 27853; in short: as §2
Pseudomonas aeruginosa [10] = experiment: Antibacterial activity against Pseudomonas aeruginosa 142; in short: as §2
Pseudomonas aeruginosa [11] = experiment: Antibacterial activity against Pseudomonas aeruginosa 143; in short: as §2
Streptococcus pneumoniae = experiment: Antibacterial activity against Streptococcus pneumoniae ATCC 49169; in short: as §2
Staphylococcus aureus [12] = experiment: Antibacterial activity against Staphylococcus aureus ATCC 29213; in short: as §2
Staphylococcus aureus [13] = experiment: Antibacterial activity against methicillin-resistant Staphylococcus aureus 196; in short: as §1
Neisseria gonorrhoeae [14] = experiment: Antibacterial activity against Neisseria gonorrhoeae WHO K; in short: as §3
Neisseria gonorrhoeae [15] = experiment: Antibacterial activity against Neisseria gonorrhoeae WHO G; in short: as §3
Neisseria gonorrhoeae [16] = experiment: Antibacterial activity against Neisseria gonorrhoeae Barla194; in short: as §3
Neisseria gonorrhoeae [17] = experiment: Antibacterial activity against Neisseria gonorrhoeae WHO Q; in short: as §3
Neisseria gonorrhoeae [18] = experiment: Antibacterial activity against Neisseria gonorrhoeae WHO O; in short: as §3
Neisseria gonorrhoeae [19] = experiment: Antibacterial activity against Neisseria gonorrhoeae WHO M
In short: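 Agar dilution on GC agar base with 2% v/v Vitox and 1% haemoglobin containing graded compound concentrations. Suspensions at 10^5 CFU/mL spotted in duplicate. Incubation 24-48h, 37°C, 5% CO2. MIC taken as the lowest concentration inhibiting growth, determined at least three times in independent experiments.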

Neisseria gonorrhoeae [20] = experiment: Antibacterial activity against Neisseria gonorrhoeae WHO E; in short: as §3
Neisseria gonorrhoeae [21] = experiment: Antibacterial activity against Neisseria gonorrhoeae WHO C; in short: as §3
Neisseria gonorrhoeae [22] = experiment: Antibacterial activity against Neisseria gonorrhoeae WHO B; in short: as §3
Neisseria gonorrhoeae [23] = experiment: Antibacterial activity against Neisseria gonorrhoeae WHO A; in short: as §3
Neisseria gonorrhoeae [24] = experiment: Antibacterial activity against Neisseria gonorrhoeae WHO Z; in short: as §3

| SMILES | MIC (Staphylococcus aureus [1]) | MIC (Acinetobacter baumannii [2]) | MIC (Acinetobacter baumannii [3]) | MIC (Acinetobacter baumannii [4]) | MIC (Escherichia coli [5]) | MIC (Escherichia coli [6]) | MIC (Escherichia coli [7]) | MIC (Neisseria gonorrhoeae [8]) | MIC (Pseudomonas aeruginosa [9]) | MIC (Pseudomonas aeruginosa [10]) | MIC (Pseudomonas aeruginosa [11]) | MIC (Streptococcus pneumoniae) | MIC (Staphylococcus aureus [12]) | MIC (Staphylococcus aureus [13]) | MIC (Neisseria gonorrhoeae [14]) | MIC (Neisseria gonorrhoeae [15]) | MIC (Neisseria gonorrhoeae [16]) | MIC (Neisseria gonorrhoeae [17]) | MIC (Neisseria gonorrhoeae [18]) | MIC (Neisseria gonorrhoeae [19]) | also measured |
| --- | --- | --- | --- | --- | --- | --- | --- | --- | --- | --- | --- | --- | --- | --- | --- | --- | --- | --- | --- | --- | --- |
| CCCCCCCCCN1CCN(c2c(F)cc3c(=O)c(C(=O)O)cn(C4CC4)c3c2OC)CC1 | > 64 µg/mL | 64 µg/mL (≈ 131 µM) | 64 µg/mL (≈ 131 µM) | 64 µg/mL (≈ 131 µM) | 8 µg/mL (≈ 16.4 µM) | 8 µg/mL (≈ 16.4 µM) | > 64 µg/mL | 0.25 µg/mL (≈ 0.513 µM) | > 64 µg/mL | ≥ 64 µg/mL | ≥ 64 µg/mL | 2 µg/mL (≈ 4.1 µM) | 8 µg/mL (≈ 16.4 µM) | ≥ 64 µg/mL |  |  |  |  |  |  |  |
| CCCCCCCCCCN1CCN(c2c(F)cc3c(=O)c(C(=O)O)cn(C4CC4)c3c2OC)CC1 | > 64 µg/mL | 64 µg/mL (≈ 128 µM) | ≥ 64 µg/mL | 64 µg/mL (≈ 128 µM) | ≥ 32 µg/mL | ≥ 64 µg/mL | > 64 µg/mL | 0.12 µg/mL (≈ 0.239 µM) | > 64 µg/mL | > 64 µg/mL | > 64 µg/mL | > 64 µg/mL | 32 µg/mL (≈ 63.8 µM) | ≥ 64 µg/mL | 256 µg/mL (≈ 510 µM) | 8 µg/mL (≈ 15.9 µM) | 256 µg/mL (≈ 510 µM) | 2 µg/mL (≈ 3.99 µM) | 1 µg/mL (≈ 1.99 µM) | ≥ 64 µg/mL | MIC (Neisseria gonorrhoeae [20]): 0.25 µg/mL (≈ 0.498 µM); MIC (Neisseria gonorrhoeae [21]): 1 µg/mL (≈ 1.99 µM); MIC (Neisseria gonorrhoeae [22]): 1 µg/mL (≈ 1.99 µM); MIC (Neisseria gonorrhoeae [23]): 0.5 µg/mL (≈ 0.997 µM); MIC (Neisseria gonorrhoeae [24]): ≥ 64 µg/mL |
| CCOCCOCCN1CCN(c2c(F)cc3c(=O)c(C(=O)O)cn(C4CC4)c3c2OC)CC1 |  |  |  |  | 0.5 µg/mL (≈ 1.05 µM) |  |  | 2 µg/mL (≈ 4.19 µM) |  |  |  | 1 µg/mL (≈ 2.09 µM) | 0.5 µg/mL (≈ 1.05 µM) |  |  |  |  |  |  |  |  |
| CCCCCCCCCCCN1CCN(c2c(F)cc3c(=O)c(C(=O)O)cn(C4CC4)c3c2OC)CC1 | ≥ 64 µg/mL | 64 µg/mL (≈ 124 µM) | ≥ 64 µg/mL | 64 µg/mL (≈ 124 µM) | 16 µg/mL (≈ 31 µM) | ≥ 64 µg/mL | > 64 µg/mL | 0.5 µg/mL (≈ 0.97 µM) | > 64 µg/mL | > 64 µg/mL | > 64 µg/mL | 8 µg/mL (≈ 15.5 µM) | 32 µg/mL (≈ 62.1 µM) | 64 µg/mL (≈ 124 µM) |  |  |  |  |  |  |  |
| O=C(O)c1cn(C2CC2)c2cc(N3CCNCC3)c(F)cc2c1=O [CIPROFLOXACIN] | > 32 µg/mL | 0.5 µg/mL (≈ 1.51 µM) | > 32 µg/mL | > 32 µg/mL |  |  | > 32 µg/mL | 0.004 µg/mL (≈ 0.0121 µM) |  | > 32 µg/mL | > 32 µg/mL |  | 0.25 µg/mL (≈ 0.754 µM) | > 32 µg/mL | ≥ 32 µg/mL | 0.125 µg/mL (≈ 0.377 µM) | 32 µg/mL (≈ 96.6 µM) | 0.008 µg/mL (≈ 0.0241 µM) | 0.004 µg/mL (≈ 0.0121 µM) | 2 µg/mL (≈ 6.04 µM) | MIC (Neisseria gonorrhoeae [20]): 0.002 µg/mL (≈ 0.00604 µM); MIC (Neisseria gonorrhoeae [21]): 0.004 µg/mL (≈ 0.0121 µM); MIC (Neisseria gonorrhoeae [22]): 0.008 µg/mL (≈ 0.0241 µM); MIC (Neisseria gonorrhoeae [23]): 0.002 µg/mL (≈ 0.00604 µM); MIC (Neisseria gonorrhoeae [24]): > 32 µg/mL |
| COc1c(N2C[C@@H]3CCCN[C@@H]3C2)c(F)cc2c(=O)c(C(=O)O)cn(C3CC3)c12 [MOXIFLOXACIN] | 1 µg/mL (≈ 2.49 µM) | 0.25 µg/mL (≈ 0.623 µM) | 2 µg/mL (≈ 4.98 µM) | 4 µg/mL (≈ 9.96 µM) |  | 0.5 µg/mL (≈ 1.25 µM) |  | 0.06 µg/mL (≈ 0.149 µM) | 1 µg/mL (≈ 2.49 µM) | 8 µg/mL (≈ 19.9 µM) | 16 µg/mL (≈ 39.9 µM) | 0.06 µg/mL (≈ 0.149 µM) | 0.06 µg/mL (≈ 0.149 µM) | 0.5 µg/mL (≈ 1.25 µM) | 2 µg/mL (≈ 4.98 µM) | 0.03 µg/mL (≈ 0.0747 µM) | 16 µg/mL (≈ 39.9 µM) | 0.016 µg/mL (≈ 0.0399 µM) | 0.016 µg/mL (≈ 0.0399 µM) | 2 µg/mL (≈ 4.98 µM) | MIC (Neisseria gonorrhoeae [20]): 0.004 µg/mL (≈ 0.00996 µM); MIC (Neisseria gonorrhoeae [21]): 0.016 µg/mL (≈ 0.0399 µM); MIC (Neisseria gonorrhoeae [22]): 0.008 µg/mL (≈ 0.0199 µM); MIC (Neisseria gonorrhoeae [23]): 0.004 µg/mL (≈ 0.00996 µM); MIC (Neisseria gonorrhoeae [24]): 2 µg/mL (≈ 4.98 µM) |
